Measured values reported in ChEMBL document CHEMBL1155553, “Design and synthesis of alpha-ketoamides as cathepsin S inhibitors with potential applications against tumor invasion and angiogenesis” (J Med Chem, 2010).

tested on: HUVEC; test: Antiangiogenic activity in VEGF-stimulated HUVEC assessed as capillary tube formation after 16 hrs by photographic analysis; type: functional, Homo sapiens; conditions: not given
How it was run: (§1)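 HUVEC plated on Matrigel-coated wells, treated with α-ketoamide in presence of VEGF (20 ng/mL); after 16 h incubation cultures photographed and capillary tubes (branch points) counted under microscope at 100× magnification. Tube formation expressed relative to DMSO control; mean ± SD from three separate experiments.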

SMILES | Activity [%]
CCOC(=O)CNC(=O)C(=O)[C@H](COCc1ccccc1)NC(=O)[C@H](CC(C)C)NC(=O)c1cccc2c1C(=O)c1ccccc1-2 | 88
CCOC(=O)CNC(=O)C(=O)[C@H](COCc1ccccc1)NC(=O)[C@H](CC1CCCCC1)NC(=O)C(=O)c1cccs1 | 64
CCOC(=O)CNC(=O)C(=O)C(COCc1ccccc1)NC(=O)[C@H](CC1CCCCC1)NC(=O)c1ccc(C(=O)OC)c(N)c1 (stereo not given in full) | 43

tested on: not listed separately; test: Antiinvasive activity in human CL1-5 cells assessed as cellular migration after 24 hrs by fluorescence assay relative to control; type: functional; parameters: concentration or dose not given beside the values; conditions: not given

SMILES | Activity [%]
CCOC(=O)CNC(=O)C(=O)C(COCc1ccccc1)NC(=O)[C@H](CC1CCCCC1)NC(=O)/C=C/c1cc(OC)ccc1OC (stereo not given in full) | 81
CCOC(=O)CNC(=O)C(=O)[C@H](COCc1ccccc1)NC(=O)[C@H](CC1CCCCC1)NC(=O)c1cc(Br)ccc1N | 52
CCOC(=O)CNC(=O)C(=O)C(COCc1ccccc1)NC(=O)[C@H](CC1CCCCC1)NC(=O)C1=CC(=O)CC(C)(C)O1 (stereo not given in full) | 98
CCOC(=O)CNC(=O)C(=O)C(COCc1ccccc1)NC(=O)[C@H](CC1CCCCC1)NC(=O)c1ccc(C(=O)OC)c(NC(=O)OC(C)(C)C)c1 (stereo not given in full) | 51
CCOC(=O)CNC(=O)C(=O)C(COCc1ccccc1)NC(=O)[C@H](CC1CCCCC1)NC(=O)C1(C)CC1 (stereo not given in full) | 101
CCOC(=O)CNC(=O)C(=O)[C@H](COCc1ccccc1)NC(=O)[C@H](CC(C)C)NC(=O)c1cccc2c1C(=O)c1ccccc1-2 | 50
CCOC(=O)CNC(=O)C(=O)[C@H](COCc1ccccc1)NC(=O)[C@H](CC1CCCCC1)NC(=O)C(=O)c1cccs1 | 56
CCOC(=O)CNC(=O)C(=O)C(COCc1ccccc1)NC(=O)[C@H](CC1CCCCC1)NC(=O)c1ccc(C(=O)OC)c(N)c1 (stereo not given in full) | 53

tested on: not listed separately; test: Cytotoxicity against human CL1-5 cells assessed as maximal tolerated dose by MTT assay; type: cell-based; conditions: read-out: MTD
How it was run: (§2)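 MTT proliferation read-out for overall cytotoxicity of the α-ketoamides. Compounds were tested at concentrations up to 50 μM. Both cell types express high levels of Cat S.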

SMILES | MNTC [µM]
CCOC(=O)CNC(=O)C(=O)[C@H](COCc1ccccc1)NC(=O)[C@H](CC(C)C)NC(=O)c1cccc2c1C(=O)c1ccccc1-2 | 10
CCOC(=O)CNC(=O)C(=O)[C@H](COCc1ccccc1)NC(=O)[C@H](CC1CCCCC1)NC(=O)C(=O)c1cccs1 | 10

tested on: not listed separately; test: Cytotoxicity against HUVEC assessed as maximal tolerated dose by MTT assay; type: cell-based; conditions: human, read-out: MTD; how it was run: as §2

SMILES | MNTC [µM]
CCOC(=O)CNC(=O)C(=O)[C@H](COCc1ccccc1)NC(=O)[C@H](CC(C)C)NC(=O)c1cccc2c1C(=O)c1ccccc1-2 | 10
CCOC(=O)CNC(=O)C(=O)[C@H](COCc1ccccc1)NC(=O)[C@H](CC1CCCCC1)NC(=O)C(=O)c1cccs1 | 10

biological target: Cathepsin B (Homo sapiens) (UniProt P07858); test: Inhibition of cathepsin B assessed as proteolytic activity at 40 nM by fluorimetric assay; parameters: Activity: scale not given: the % may be the effect or the level left; conditions: not given

SMILES | Activity [%]
CCOC(=O)CNC(=O)C(=O)C(COCc1ccccc1)NC(=O)[C@H](CC1CCCCC1)NC(=O)c1ccc(C(=O)OC)c(NC(=O)OC(C)(C)C)c1 (stereo not given in full) | 89
CCOC(=O)CNC(=O)C(=O)C(COCc1ccccc1)NC(=O)[C@H](CC1CCCCC1)NC(=O)c1ccc(C(=O)OC)c(N)c1 (stereo not given in full) | 84

biological target: T1, Cathepsin S (Homo sapiens, UniProt P25774); test: Inhibition of cathepsin S-mediated cleavage of fibronectin by cell-based ECM degradation assay; conditions: not given
Target sequence in this assay (P25774 115-331 limits assumed): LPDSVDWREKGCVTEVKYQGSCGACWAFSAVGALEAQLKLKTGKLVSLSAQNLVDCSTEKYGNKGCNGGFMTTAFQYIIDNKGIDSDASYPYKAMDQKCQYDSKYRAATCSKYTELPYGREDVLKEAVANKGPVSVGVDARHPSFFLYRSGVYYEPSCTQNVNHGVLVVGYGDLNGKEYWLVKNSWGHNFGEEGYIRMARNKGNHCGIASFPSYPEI

SMILES | inhibition
CCOC(=O)CNC(=O)C(=O)[C@H](COCc1ccccc1)NC(=O)[C@H](CC(C)C)NC(=O)c1cccc2c1C(=O)c1ccccc1-2 | Dose-dependent effect
CCOC(=O)CNC(=O)C(=O)[C@H](COCc1ccccc1)NC(=O)[C@H](CC1CCCCC1)NC(=O)C(=O)c1cccs1 | Dose-dependent effect
CCOC(=O)CNC(=O)C(=O)C(COCc1ccccc1)NC(=O)[C@H](CC1CCCCC1)NC(=O)c1ccc(C(=O)OC)c(N)c1 (stereo not given in full) | Dose-dependent effect

tested on: not listed separately; test: Antiinvasive activity in human CL1-5 cells after 24 hrs by fluorescence assay; type: functional; conditions: not given
How it was run: (§3)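 CL1-5 lung adenocarcinoma cells (2 × 10⁵ per well) treated with compound; control wells received DMSO (10 μL) in medium (2 mL). Cell traversal/invasion expressed as percent of DMSO control (set 100%); mean ± SD from hexaplicate experiments.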

SMILES | Activity [%]
CCOC(=O)CNC(=O)C(=O)[C@H](COCc1ccccc1)NC(=O)[C@H](CC(C)C)NC(=O)c1cccc2c1C(=O)c1ccccc1-2 | 68
CCOC(=O)CNC(=O)C(=O)[C@H](COCc1ccccc1)NC(=O)[C@H](CC1CCCCC1)NC(=O)C(=O)c1cccs1 | 82
CCOC(=O)CNC(=O)C(=O)C(COCc1ccccc1)NC(=O)[C@H](CC1CCCCC1)NC(=O)c1ccc(C(=O)OC)c(N)c1 (stereo not given in full) | 67

tested on: HUVEC; test: Cytotoxicity against HUVEC by MTT assay; type: cell-based; conditions: Homo sapiens
How it was run: (§4)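 Overall cytotoxicity measured by MTT proliferation assay, compounds tested at concentrations up to 50 μM.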

SMILES | IC50 [µM]
CCOC(=O)CNC(=O)C(=O)C(COCc1ccccc1)NC(=O)[C@H](CC1CCCCC1)NC(=O)C1=CC(=O)CC(C)(C)O1 (stereo not given in full) | 37
CCOC(=O)CNC(=O)C(=O)C(COCc1ccccc1)NC(=O)[C@H](CC1CCCCC1)NC(=O)c1ccc(C(=O)OC)c(NC(=O)OC(C)(C)C)c1 (stereo not given in full) | 47
CCOC(=O)CNC(=O)C(=O)C(COCc1ccccc1)NC(=O)[C@H](CC1CCCCC1)NC(=O)C1(C)CC1 (stereo not given in full) | 35
CCOC(=O)CNC(=O)C(=O)[C@H](COCc1ccccc1)NC(=O)[C@H](CC(C)C)NC(=O)c1cccc2c1C(=O)c1ccccc1-2 | 30
CCOC(=O)CNC(=O)C(=O)[C@H](COCc1ccccc1)NC(=O)[C@H](CC1CCCCC1)NC(=O)C(=O)c1cccs1 | 36
CCOC(=O)CNC(=O)C(=O)C(COCc1ccccc1)NC(=O)[C@H](CC1CCCCC1)NC(=O)c1ccc(C(=O)OC)c(N)c1 (stereo not given in full) | > 50

tested on: HUVEC; test: Antiangiogenic activity in VEGF-stimulated HUVEC assessed as inhibition of capillary tube formation after 16 hrs by photographic analysis; type: functional, Homo sapiens; parameters: scale not given: the % may be the effect or the level left; conditions: not given; how it was run: as §1

SMILES | Activity [%]
CCOC(=O)CNC(=O)C(=O)[C@H](COCc1ccccc1)NC(=O)[C@H](CC(C)C)NC(=O)c1cccc2c1C(=O)c1ccccc1-2 | 32
CCOC(=O)CNC(=O)C(=O)[C@H](COCc1ccccc1)NC(=O)[C@H](CC1CCCCC1)NC(=O)C(=O)c1cccs1 | 36
CCOC(=O)CNC(=O)C(=O)C(COCc1ccccc1)NC(=O)[C@H](CC1CCCCC1)NC(=O)c1ccc(C(=O)OC)c(N)c1 (stereo not given in full) | 57

tested on: not listed separately; test: Antiinvasive activity in human CL1-5 cells assessed as cellular invasion after 24 hrs by fluorescence assay; type: functional; conditions: not given; how it was run: as §3

SMILES | Activity [%]
CCOC(=O)CNC(=O)C(=O)[C@H](COCc1ccccc1)NC(=O)[C@H](CC(C)C)NC(=O)c1cccc2c1C(=O)c1ccccc1-2 | 32
CCOC(=O)CNC(=O)C(=O)[C@H](COCc1ccccc1)NC(=O)[C@H](CC1CCCCC1)NC(=O)C(=O)c1cccs1 | 18
CCOC(=O)CNC(=O)C(=O)C(COCc1ccccc1)NC(=O)[C@H](CC1CCCCC1)NC(=O)c1ccc(C(=O)OC)c(N)c1 (stereo not given in full) | 33

tested on: HUVEC; test: Antiinvasive activity in VEGF-stimulated HUVEC assessed as cellular migration after 24 hrs by fluorescence assay relative to control; type: functional, Homo sapiens; parameters: concentration or dose not given beside the values; conditions: not given

SMILES | Activity [%]
CCOC(=O)CNC(=O)C(=O)C(COCc1ccccc1)NC(=O)[C@H](CC1CCCCC1)NC(=O)/C=C/c1cc(OC)ccc1OC (stereo not given in full) | 59
CCOC(=O)CNC(=O)C(=O)[C@H](COCc1ccccc1)NC(=O)[C@H](CC1CCCCC1)NC(=O)c1cc(Br)ccc1N | 69
CCOC(=O)CNC(=O)C(=O)C(COCc1ccccc1)NC(=O)[C@H](CC1CCCCC1)NC(=O)C1=CC(=O)CC(C)(C)O1 (stereo not given in full) | 89
CCOC(=O)CNC(=O)C(=O)C(COCc1ccccc1)NC(=O)[C@H](CC1CCCCC1)NC(=O)c1ccc(C(=O)OC)c(NC(=O)OC(C)(C)C)c1 (stereo not given in full) | 82
CCOC(=O)CNC(=O)C(=O)C(COCc1ccccc1)NC(=O)[C@H](CC1CCCCC1)NC(=O)C1(C)CC1 (stereo not given in full) | 95
CCOC(=O)CNC(=O)C(=O)[C@H](COCc1ccccc1)NC(=O)[C@H](CC(C)C)NC(=O)c1cccc2c1C(=O)c1ccccc1-2 | 55
CCOC(=O)CNC(=O)C(=O)[C@H](COCc1ccccc1)NC(=O)[C@H](CC1CCCCC1)NC(=O)C(=O)c1cccs1 | 57
CCOC(=O)CNC(=O)C(=O)C(COCc1ccccc1)NC(=O)[C@H](CC1CCCCC1)NC(=O)c1ccc(C(=O)OC)c(N)c1 (stereo not given in full) | 49

tested on: not listed separately; test: Cytotoxicity against human CL1-5 cells by MTT assay; type: cell-based; conditions: not given; how it was run: as §4

SMILES | IC50 [µM]
CCOC(=O)CNC(=O)C(=O)C(COCc1ccccc1)NC(=O)[C@H](CC1CCCCC1)NC(=O)/C=C/c1cc(OC)ccc1OC (stereo not given in full) | > 50
CCOC(=O)CNC(=O)C(=O)C(COCc1ccccc1)NC(=O)[C@H](CC1CCCCC1)NC(=O)C1=CC(=O)CC(C)(C)O1 (stereo not given in full) | > 50
CCOC(=O)CNC(=O)C(=O)C(COCc1ccccc1)NC(=O)[C@H](CC1CCCCC1)NC(=O)c1ccc(C(=O)OC)c(NC(=O)OC(C)(C)C)c1 (stereo not given in full) | 36
CCOC(=O)CNC(=O)C(=O)C(COCc1ccccc1)NC(=O)[C@H](CC1CCCCC1)NC(=O)C1(C)CC1 (stereo not given in full) | > 50
CCOC(=O)CNC(=O)C(=O)[C@H](COCc1ccccc1)NC(=O)[C@H](CC(C)C)NC(=O)c1cccc2c1C(=O)c1ccccc1-2 | 23
CCOC(=O)CNC(=O)C(=O)[C@H](COCc1ccccc1)NC(=O)[C@H](CC1CCCCC1)NC(=O)C(=O)c1cccs1 | > 50
CCOC(=O)CNC(=O)C(=O)C(COCc1ccccc1)NC(=O)[C@H](CC1CCCCC1)NC(=O)c1ccc(C(=O)OC)c(N)c1 (stereo not given in full) | > 50

biological target: Procathepsin L (Homo sapiens) (UniProt P07711); test: Inhibition of cathepsin L assessed as proteolytic activity at 40 nM by fluorimetric assay; parameters: Activity: scale not given: the % may be the effect or the level left; conditions: not given
Sequence (P07711 114-333 limits assumed): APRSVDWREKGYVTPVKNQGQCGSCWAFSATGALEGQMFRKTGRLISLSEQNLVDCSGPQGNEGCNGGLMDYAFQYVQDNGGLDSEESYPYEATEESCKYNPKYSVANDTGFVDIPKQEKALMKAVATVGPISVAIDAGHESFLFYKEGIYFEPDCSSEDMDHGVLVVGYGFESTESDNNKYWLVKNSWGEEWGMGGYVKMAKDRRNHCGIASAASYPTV

SMILES | Activity [%]
CCOC(=O)CNC(=O)C(=O)C(COCc1ccccc1)NC(=O)[C@H](CC1CCCCC1)NC(=O)c1ccc(C(=O)OC)c(NC(=O)OC(C)(C)C)c1 (stereo not given in full) | 8.7
CCOC(=O)CNC(=O)C(=O)C(COCc1ccccc1)NC(=O)[C@H](CC1CCCCC1)NC(=O)c1ccc(C(=O)OC)c(N)c1 (stereo not given in full) | 8

biological target: T1, Cathepsin S; test: Inhibition of human recombinant cathepsin S expressed in Escherichia coli BL21 (DE3) after 10 mins by fluorescence assay; conditions: not given
Target sequence in this assay (P25774 whole entry): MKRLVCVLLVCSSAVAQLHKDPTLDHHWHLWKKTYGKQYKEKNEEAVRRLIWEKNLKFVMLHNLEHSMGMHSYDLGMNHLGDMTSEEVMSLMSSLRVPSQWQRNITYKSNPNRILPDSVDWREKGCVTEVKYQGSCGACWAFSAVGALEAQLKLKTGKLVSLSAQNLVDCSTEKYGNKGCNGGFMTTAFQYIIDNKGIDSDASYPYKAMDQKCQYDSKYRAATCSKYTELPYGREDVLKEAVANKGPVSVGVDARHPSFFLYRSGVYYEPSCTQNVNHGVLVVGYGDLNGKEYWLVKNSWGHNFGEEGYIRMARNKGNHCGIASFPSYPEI

SMILES | IC50 [µM]
CCOC(=O)CNC(=O)C(=O)C(COCc1ccccc1)NC(=O)[C@H](CC1CCCCC1)NC(=O)/C=C/c1cc(OC)ccc1OC (stereo not given in full) | 0.0038
CCOC(=O)CNC(=O)C(=O)[C@H](COCc1ccccc1)NC(=O)[C@H](CC1CCCCC1)NC(=O)c1cc(Br)ccc1N | 0.0062
CCOC(=O)CNC(=O)C(=O)C(COCc1ccccc1)NC(=O)[C@H](CC1CCCCC1)NC(=O)C1=CC(=O)CC(C)(C)O1 (stereo not given in full) | 0.0043
CCOC(=O)CNC(=O)C(=O)C(COCc1ccccc1)NC(=O)[C@H](CC1CCCCC1)NC(=O)c1ccc(C(=O)OC)c(NC(=O)OC(C)(C)C)c1 (stereo not given in full) | 0.0492
CCOC(=O)CNC(=O)C(=O)C(COCc1ccccc1)NC(=O)[C@H](CC1CCCCC1)NC(=O)C1(C)CC1 (stereo not given in full) | 0.0034
CCOC(=O)CNC(=O)C(=O)[C@H](COCc1ccccc1)NC(=O)[C@H](CC(C)C)NC(=O)c1cccc2c1C(=O)c1ccccc1-2 | 0.0088
CCOC(=O)CNC(=O)C(=O)[C@H](COCc1ccccc1)NC(=O)[C@H](CC1CCCCC1)NC(=O)C(=O)c1cccs1 | 0.0066
CCOC(=O)CNC(=O)C(=O)C(COCc1ccccc1)NC(=O)[C@H](CC1CCCCC1)NC(=O)c1ccc(C(=O)OC)c(N)c1 (stereo not given in full) | 0.0058
